These results are taken from ChEMBL document CHEMBL3352788, “Characterization of selective exosite-binding inhibitors of matrix metalloproteinase 13 that prevent articular cartilage degradation in vitro” (J Med Chem, 2014).

Experiment [1] addresses Procathepsin L (Homo sapiens) (UniProt P07711). In words: Inhibition of recombinant human cathepsin L using GGALRAG substrate at up to 20 uM after 3 hrs. In a few lines: (§1)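 Each protease was preincubated 30 min at 25 °C with compound in its assay buffer. Peptide substrate was then added and the reaction ran 3 h at 25 °C before quenching with SDS/EDTA/iodoacetate. Substrate-to-product conversion (%) was read by microfluidic electrophoresis. Compounds were tested in singlicate as 12-point 3-fold dilutions from 20 μM to 0.1 nM. IC50 was taken as the concentration giving 50% of no-compound control activity.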

Experiment [2] concerns the target Furin (Homo sapiens) (UniProt P09958). In words: Inhibition of recombinant human furin using RRVKRSLD substrate at up to 20 uM after 3 hrs. A digest of the protocol: as §1
Experiment [3] has as its target Macrophage metalloelastase (Homo sapiens) (UniProt P39900). Nature of the experiment: Inhibition of recombinant human MMP-12 using GRIGFL substrate up to 20 uM. In a few lines: (§2)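 Outsourced microfluidic protease panel. Compound was preincubated with each protease for 30 min at 25 °C, then peptide substrate was added for 3 h at 25 °C and quenched with SDS/EDTA/iodoacetate. Substrate-to-product conversion was measured on LabChip. Compounds were tested singly in a 12-point 3-fold dilution series, top 20 μM (5 μM for two reference compounds).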

Experiment [4] has as its target Urokinase-type plasminogen activator (Homo sapiens) (UniProt P00749). In words: Inhibition of recombinant human uPA using GRTSSVEP substrate at up to 20 uM after 3 hrs. In a few lines:
as §1

In experiment [5] the target is Prothrombin (Homo sapiens) (UniProt P00734). In words: Inhibition of recombinant human thrombin using PRTLT substrate at up to 20 uM after 3 hrs. A digest of the protocol:
as §1

For experiment [6], the target named is Cathepsin D (Homo sapiens) (UniProt P07339). In words: Inhibition of recombinant human cathepsin D using EVNLDAEFRK substrate at up to 20 uM after 3 hrs. In a few lines:
as §2

Experiment [7] deals with T1, Caspase-5 (Homo sapiens) (UniProt P51878).
T1 sequence (whole entry): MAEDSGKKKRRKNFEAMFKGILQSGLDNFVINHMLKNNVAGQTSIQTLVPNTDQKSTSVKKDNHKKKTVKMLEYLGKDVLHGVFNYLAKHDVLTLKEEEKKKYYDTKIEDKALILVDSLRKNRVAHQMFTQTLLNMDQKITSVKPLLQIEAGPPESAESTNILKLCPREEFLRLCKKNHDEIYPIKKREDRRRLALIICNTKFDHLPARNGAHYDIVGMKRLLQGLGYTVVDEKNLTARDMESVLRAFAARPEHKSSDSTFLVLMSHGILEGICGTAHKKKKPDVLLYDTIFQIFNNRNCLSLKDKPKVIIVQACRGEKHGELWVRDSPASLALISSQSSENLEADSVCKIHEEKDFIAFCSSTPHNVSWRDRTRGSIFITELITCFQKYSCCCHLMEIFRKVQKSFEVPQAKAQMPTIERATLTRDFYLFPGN
In words: Inhibition of recombinant human caspase 5 using LEHDGP substrate at up to 20 uM after 3 hrs. In a few lines:
as §2

Experiment [8] has as its target T2, Caspase-3 (Homo sapiens) (UniProt P42574).
T2 sequence (whole entry): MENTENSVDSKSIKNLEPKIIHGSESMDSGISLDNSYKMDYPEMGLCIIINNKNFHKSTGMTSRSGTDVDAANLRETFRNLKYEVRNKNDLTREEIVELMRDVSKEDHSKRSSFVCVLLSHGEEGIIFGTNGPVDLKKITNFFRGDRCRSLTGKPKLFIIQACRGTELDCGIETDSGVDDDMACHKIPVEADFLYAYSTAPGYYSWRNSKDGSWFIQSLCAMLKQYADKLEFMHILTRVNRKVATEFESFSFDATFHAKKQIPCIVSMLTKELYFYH
Nature of the experiment: Inhibition of recombinant human caspase 3 using DEVDAA substrate at up to 20 uM after 3 hrs. In a few lines: as §2

Experiment [9] deals with Beta-secretase 1 (Homo sapiens) (UniProt P56817). Nature of the experiment: Inhibition of recombinant human BACE1 using SEVNLDAEFRKKRR substrate at up to 20 uM after 3 hrs. In a few lines: as §2
Beta-secretase 1 (Homo sapiens), sequence (P56817 whole entry): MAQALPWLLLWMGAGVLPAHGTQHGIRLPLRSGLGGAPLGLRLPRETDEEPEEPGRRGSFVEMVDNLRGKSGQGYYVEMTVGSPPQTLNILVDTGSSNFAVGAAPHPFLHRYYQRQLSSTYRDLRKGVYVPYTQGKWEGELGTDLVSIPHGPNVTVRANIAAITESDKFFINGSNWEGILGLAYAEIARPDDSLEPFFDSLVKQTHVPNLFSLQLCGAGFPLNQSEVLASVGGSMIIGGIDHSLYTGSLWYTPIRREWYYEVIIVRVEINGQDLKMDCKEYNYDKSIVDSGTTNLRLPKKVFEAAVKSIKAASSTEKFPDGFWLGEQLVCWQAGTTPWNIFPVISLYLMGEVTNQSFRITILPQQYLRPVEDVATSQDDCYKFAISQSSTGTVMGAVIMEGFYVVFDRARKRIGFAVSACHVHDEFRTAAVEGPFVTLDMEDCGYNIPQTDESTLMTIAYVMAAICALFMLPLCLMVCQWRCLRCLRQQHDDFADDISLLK
The target in experiment [10] is Matrix metalloproteinase-9 (Homo sapiens) (UniProt P14780). In words: Inhibition of recombinant human MMP-9 using GRIGFL substrate up to 20 uM. In a few lines: as §2
Matrix metalloproteinase-9 (Homo sapiens), sequence (P14780 whole entry): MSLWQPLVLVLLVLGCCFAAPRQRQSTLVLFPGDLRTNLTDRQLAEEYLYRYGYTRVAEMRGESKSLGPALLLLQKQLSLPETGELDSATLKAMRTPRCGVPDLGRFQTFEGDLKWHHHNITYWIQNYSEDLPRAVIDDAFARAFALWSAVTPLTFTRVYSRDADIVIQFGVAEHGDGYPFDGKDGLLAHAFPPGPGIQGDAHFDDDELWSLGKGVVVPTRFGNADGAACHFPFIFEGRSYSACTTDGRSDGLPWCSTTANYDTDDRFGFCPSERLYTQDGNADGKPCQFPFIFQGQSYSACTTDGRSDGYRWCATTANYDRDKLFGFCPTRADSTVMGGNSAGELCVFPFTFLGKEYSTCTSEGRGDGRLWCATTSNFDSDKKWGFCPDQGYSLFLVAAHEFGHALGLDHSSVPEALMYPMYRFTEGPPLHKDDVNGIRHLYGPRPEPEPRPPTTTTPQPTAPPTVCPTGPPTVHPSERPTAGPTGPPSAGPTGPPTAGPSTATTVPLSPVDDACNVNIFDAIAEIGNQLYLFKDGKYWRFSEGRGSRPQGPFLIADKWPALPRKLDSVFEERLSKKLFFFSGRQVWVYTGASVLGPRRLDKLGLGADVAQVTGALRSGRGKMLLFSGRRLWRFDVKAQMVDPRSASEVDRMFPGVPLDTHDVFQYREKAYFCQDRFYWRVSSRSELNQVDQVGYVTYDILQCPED
Experiment [11] addresses T3, Caspase-2 (Homo sapiens) (UniProt P42575).
T3 sequence (whole entry): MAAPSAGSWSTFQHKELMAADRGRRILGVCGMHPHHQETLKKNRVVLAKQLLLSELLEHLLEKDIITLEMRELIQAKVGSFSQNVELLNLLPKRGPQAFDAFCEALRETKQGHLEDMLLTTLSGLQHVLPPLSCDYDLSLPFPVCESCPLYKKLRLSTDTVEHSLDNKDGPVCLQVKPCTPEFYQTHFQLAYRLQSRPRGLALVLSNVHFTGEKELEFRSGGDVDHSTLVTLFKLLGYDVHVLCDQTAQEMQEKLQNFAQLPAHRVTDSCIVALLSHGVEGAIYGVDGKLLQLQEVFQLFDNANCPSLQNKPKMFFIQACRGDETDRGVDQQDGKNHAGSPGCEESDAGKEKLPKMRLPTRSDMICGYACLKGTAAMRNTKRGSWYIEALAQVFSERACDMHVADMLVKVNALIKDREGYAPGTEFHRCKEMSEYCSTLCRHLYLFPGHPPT
In words: Inhibition of recombinant human caspase 2 using DEVDAA substrate at up to 20 uM after 3 hrs. A digest of the protocol:
as §2

Experiment [12] has as its target T4, Cytochrome P450 1A2 (Homo sapiens, UniProt P05177).
T4 sequence (P05177 whole entry): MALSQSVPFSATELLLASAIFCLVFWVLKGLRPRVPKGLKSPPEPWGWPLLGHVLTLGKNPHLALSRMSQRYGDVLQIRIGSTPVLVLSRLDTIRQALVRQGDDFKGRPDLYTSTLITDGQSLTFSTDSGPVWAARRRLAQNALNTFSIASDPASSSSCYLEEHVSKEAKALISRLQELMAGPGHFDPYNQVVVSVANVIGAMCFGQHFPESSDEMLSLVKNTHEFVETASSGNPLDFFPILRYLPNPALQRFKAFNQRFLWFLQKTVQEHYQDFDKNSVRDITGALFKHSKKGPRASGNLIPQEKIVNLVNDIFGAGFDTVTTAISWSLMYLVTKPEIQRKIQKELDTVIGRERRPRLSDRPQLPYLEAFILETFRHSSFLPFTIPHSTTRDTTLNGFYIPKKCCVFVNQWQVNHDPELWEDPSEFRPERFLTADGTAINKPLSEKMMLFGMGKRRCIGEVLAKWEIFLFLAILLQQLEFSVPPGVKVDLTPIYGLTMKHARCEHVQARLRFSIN
Nature of the experiment: Inhibition of CYP1A2 (unknown origin) using tacrin substrate. In kind it is ADME. A digest of the protocol:
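Human liver microsomes with probe substrate and an NADPH-regenerating system in 0.1 M potassium phosphate pH 7.4 at 37 °C, run in duplicate. Inhibitor at 0–20 μM (0–2.5 μM for one compound), eight concentrations. Reactions were stopped with acetonitrile/formic acid containing isotope-labelled internal standard, and metabolite area ratios were compared with and without inhibitor. IC50 was taken by linear interpolation between bracketing concentrations.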

Experiment [13] concerns the target Cytochrome P450 3A4 (Homo sapiens, UniProt P08684). Nature of the experiment: Inhibition of CYP3A4 (unknown origin) using midazolam substrate. In kind it is ADME. In a few lines:
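Reactions stopped with acetonitrile/0.1% formic acid plus labelled internal standard. Metabolite measured by LC-MS area ratio. IC50 by linear interpolation.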

Furin (Homo sapiens), sequence (P09958 whole entry): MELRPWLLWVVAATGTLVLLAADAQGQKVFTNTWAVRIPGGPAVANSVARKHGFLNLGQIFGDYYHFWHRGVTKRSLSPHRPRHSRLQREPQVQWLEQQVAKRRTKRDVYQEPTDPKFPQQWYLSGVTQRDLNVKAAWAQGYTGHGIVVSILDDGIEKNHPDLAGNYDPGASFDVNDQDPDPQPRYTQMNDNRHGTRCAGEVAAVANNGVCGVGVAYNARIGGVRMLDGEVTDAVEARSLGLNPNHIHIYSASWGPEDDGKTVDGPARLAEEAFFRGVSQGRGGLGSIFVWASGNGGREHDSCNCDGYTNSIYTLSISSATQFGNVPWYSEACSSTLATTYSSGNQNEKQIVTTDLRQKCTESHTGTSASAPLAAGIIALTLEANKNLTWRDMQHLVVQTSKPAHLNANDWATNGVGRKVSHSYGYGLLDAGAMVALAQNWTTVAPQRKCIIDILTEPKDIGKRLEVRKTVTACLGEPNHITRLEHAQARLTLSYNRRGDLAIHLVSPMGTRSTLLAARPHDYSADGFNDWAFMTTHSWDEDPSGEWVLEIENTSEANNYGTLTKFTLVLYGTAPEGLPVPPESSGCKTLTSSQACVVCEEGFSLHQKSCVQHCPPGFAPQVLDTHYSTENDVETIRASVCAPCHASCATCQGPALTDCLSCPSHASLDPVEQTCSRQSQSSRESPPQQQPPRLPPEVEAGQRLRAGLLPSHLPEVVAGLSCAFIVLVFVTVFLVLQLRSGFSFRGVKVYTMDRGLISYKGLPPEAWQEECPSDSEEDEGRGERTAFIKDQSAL
Cytochrome P450 3A4, sequence (P08684 whole entry): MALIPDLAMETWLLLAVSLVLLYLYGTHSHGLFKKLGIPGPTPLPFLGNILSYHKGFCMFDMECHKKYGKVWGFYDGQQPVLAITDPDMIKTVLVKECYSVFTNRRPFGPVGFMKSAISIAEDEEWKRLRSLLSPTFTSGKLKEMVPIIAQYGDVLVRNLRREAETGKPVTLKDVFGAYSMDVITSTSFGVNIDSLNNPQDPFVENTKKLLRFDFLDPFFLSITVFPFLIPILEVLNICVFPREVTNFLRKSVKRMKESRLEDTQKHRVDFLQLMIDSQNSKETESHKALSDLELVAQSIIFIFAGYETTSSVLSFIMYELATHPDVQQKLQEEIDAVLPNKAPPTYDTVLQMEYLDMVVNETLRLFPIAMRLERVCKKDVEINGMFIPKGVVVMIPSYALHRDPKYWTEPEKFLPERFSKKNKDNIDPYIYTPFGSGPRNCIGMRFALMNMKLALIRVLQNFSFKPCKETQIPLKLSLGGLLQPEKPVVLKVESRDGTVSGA
Procathepsin L (Homo sapiens), sequence (P07711 114-333 limits assumed): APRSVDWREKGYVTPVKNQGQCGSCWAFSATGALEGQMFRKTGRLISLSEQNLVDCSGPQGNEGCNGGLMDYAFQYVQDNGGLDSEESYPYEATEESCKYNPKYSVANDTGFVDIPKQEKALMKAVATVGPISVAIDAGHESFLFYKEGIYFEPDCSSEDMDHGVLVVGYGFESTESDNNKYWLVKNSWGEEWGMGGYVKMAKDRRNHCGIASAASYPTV
Cathepsin D (Homo sapiens), sequence (P07339 65-162 limits assumed): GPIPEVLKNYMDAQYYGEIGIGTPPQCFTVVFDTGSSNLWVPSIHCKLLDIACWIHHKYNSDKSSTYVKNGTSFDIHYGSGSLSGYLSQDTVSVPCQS
Cathepsin D (Homo sapiens), sequence (P07339 169-412 limits assumed): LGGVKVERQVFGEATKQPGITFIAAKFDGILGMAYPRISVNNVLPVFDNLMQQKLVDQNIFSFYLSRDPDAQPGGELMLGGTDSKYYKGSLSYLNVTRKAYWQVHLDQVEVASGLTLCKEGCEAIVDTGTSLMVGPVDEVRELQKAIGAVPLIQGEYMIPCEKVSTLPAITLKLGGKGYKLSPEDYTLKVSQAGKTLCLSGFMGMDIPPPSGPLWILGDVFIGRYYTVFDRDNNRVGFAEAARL
Macrophage metalloelastase (Homo sapiens), sequence (P39900 106-470 limits assumed): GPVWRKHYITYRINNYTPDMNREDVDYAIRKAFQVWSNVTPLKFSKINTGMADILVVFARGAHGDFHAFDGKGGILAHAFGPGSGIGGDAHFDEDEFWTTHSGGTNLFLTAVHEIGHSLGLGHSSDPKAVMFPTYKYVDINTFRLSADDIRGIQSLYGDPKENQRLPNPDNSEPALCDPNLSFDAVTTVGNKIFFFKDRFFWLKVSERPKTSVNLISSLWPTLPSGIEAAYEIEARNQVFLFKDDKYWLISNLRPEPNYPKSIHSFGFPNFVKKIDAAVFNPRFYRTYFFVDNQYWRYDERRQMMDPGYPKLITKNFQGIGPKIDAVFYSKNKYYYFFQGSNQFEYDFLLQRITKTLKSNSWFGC

On to `Cc1ccc(CSc2nc(O)c3c(n2)CCC3)cc1`, for which the inhibition in experiment [1] is under 10%; in experiment [2] it was under 10%; in [3] it was over 10%; in [4], under 10%; in experiment [5] it was under 10%; in experiment [6], under 10%. In addition, the inhibition in experiment [7] is over 10%; in [8] it was under 10%; in experiment [9], under 10%; in experiment [10] it was over 10%; in experiment [11], under 10%.

As to `Cc1cc(CNC(=O)c2cc(C(=O)NCc3ccc(F)c(C)c3)ncn2)ccc1F`, in experiment [12], the IC50 was over 20 µM.

For `Cn1c(=O)n(Cc2ccc(C(=O)O)cc2)c(=O)c2cc(C#CCc3ccccc3)ccc21`, the IC50 in [12] and in experiment [13] was over 2.5 µM throughout.

Consider `Oc1nc(SCc2ccc(Cl)cc2)nc2c1CCC2`, for which the concentration for half-maximal inhibition (IC50) is 8.6 µM in experiment [12] and over 20 µM in experiment [13]. For the same molecule, the inhibition in [1] was under 10%; in [2], under 10%; in experiment [3], over 10%; in [4], under 10%; in experiment [5], under 10%; in experiment [6] it was under 10%. Moreover, the inhibition was under 10% in [7]; under 10% in [8]; under 10% in [9]; over 10% in experiment [10]; under 10% in experiment [11].

Consider `COC(=O)c1ccc(CSc2nc3c(c(=O)[nH]2)CCC3)cc1`, for which the IC50 in experiment [12] and in experiment [13] was over 20 µM in each case. Moreover, the inhibition in [1] was under 10%; in experiment [2] it was under 10%; in experiment [3] it was over 10%; in experiment [4] it was under 10%; in experiment [5] it was under 10%; in experiment [6], under 10%. The inhibition in [7] was under 10%; in [8] it was under 10%; in experiment [9], under 10%; in [10], over 10%; in experiment [11], under 10%.

Usually inhibition stands for how much of the control response was suppressed. Usually IC50 stands for the concentration that gives 50% inhibition. Read a low IC50 as higher potency.
